Data: ChEMBL document CHEMBL1134605, “Cytotoxic responses to aromatic ring and configurational variations in alpha-conidendrin, podophyllotoxin, and sikkimotoxin derivatives” (J Med Chem, 2001)
In brackets after ≈: the same amount, converted by molar mass.

Legend:
HL-60 [1] = assay: Relative potency compared to cytotoxicity against HL60/S cell line of etoposide; assay type: functional, Homo sapiens
How it was run: (§1)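 Relative potency compares each compound with etoposide, the reference, using IC50s from the same modified tetrazolium dye reduction viability assay. Cells were seeded at 6.7 × 10^4 cells/well in RPMI 1640 with L-glutamine and 10% FBS.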

CCRF-CEM [2] = assay: Cytotoxicity was assessed using human leukemic cell line CCRF-CEM; assay type: functional, cell-based
How it was run: (§2)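 Viability was read by a modified tetrazolium dye reduction method. Cells were harvested in logarithmic growth and seeded at 6.7 × 10^4 cells/well. They were grown in RPMI 1640 with L-glutamine and 10% FBS and cultured with the compounds. The IC50 was taken as the read-out.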

HL-60 [3] = assay: Resistance factor was determined using the ratio of (IC50) of drug resistance cells/drug sensitive cells in HL60/Vinc cell line; assay type: functional, Homo sapiens
How it was run: (§3)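 Resistance factor = IC50 in the drug-resistant line (HL60/ADR, which overexpresses MRP, or HL60/Vinc, which overexpresses Pgp) divided by IC50 in the drug-sensitive cells. IC50s came from the tetrazolium dye reduction viability assay, as averages of 2 determinations in a single experiment.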

CCRF-CEM [4] = assay: Relative potency compared to cytotoxicity against CCRF-CEM cell line of etoposide; assay type: functional, Homo sapiens; how it was run: as §1
HL-60 [5] = assay: Cytotoxicity was assessed using drug-sensitive human leukemic cell line HL60/S; assay type: functional, cell-based; how it was run: as §2
HL-60 [6] = assay: Cytotoxicity was assessed using vincristine-resistant human leukemic cell line HL60/Vinc; assay type: functional, cell-based
How it was run: (§4)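 Modified tetrazolium dye reduction viability assay on log-phase cells seeded at 6.7 × 10^4 cells/well in RPMI 1640 with L-glutamine and 10% FBS, cultured with compounds. HL60/ADR overexpresses MRP but not Pgp; HL60/Vinc overexpresses Pgp but not MRP. IC50 values are averages of 2 determinations from a single experiment.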

HL-60 [7] = assay: Cytotoxicity was assessed using adriamycin-resistant human leukemic cell line HL60/ADR; assay type: functional, cell-based; how it was run: as §4
HL-60 [8] = assay: Resistance factor was determined using the ratio of (IC50) of drug resistance cells/drug sensitive cells in HL60/ADR cell line; assay type: functional, Homo sapiens; how it was run: as §3
CCRF-CEM [9] = assay: Relative potency in comparison to etoposide; assay type: functional, Homo sapiens; how it was run: as §1
[10] = Homo sapiens, HL-60, read-out: IC50

Row | Compound | Relative potency (HL-60 [1]) | IC50 (CCRF-CEM [2]) | RF (HL-60 [3]) | Relative potency (CCRF-CEM [4]) | IC50 (HL-60 [5]; [10]) | IC50 (HL-60 [6]) | IC50 (HL-60 [7]; [10]) | RF (HL-60 [8]) | IC50 (HL-60 [5]; hl-60) | Relative potency (CCRF-CEM [9]) | IC50 (HL-60 [7]; hl-60)
1 | COc1cc([C@H]2c3cc4c(cc3C[C@H]3COC[C@@H]32)OCO4)cc(OC)c1OC | 0.23 | 8.15 µg/mL (≈ 21.2 µM) | 0.4 | 0.14 | 7.09 µg/mL (≈ 18.5 µM) | 3.06 µg/mL (≈ 7.96 µM) | 4.86 µg/mL (≈ 12.6 µM) | 0.7 |  |  | 
2 | COc1ccc([C@@H]2c3cc(OC)c(OC)cc3C[C@H]3COC[C@@H]32)cc1OC | 0.01 | 38.5 µg/mL (≈ 104 µM) | 0.3 | 0.03 |  | 36.1 µg/mL (≈ 97.4 µM) | 23.3 µg/mL (≈ 63 µM) | 0.2 | 117.178 µg/mL (≈ 316 µM) |  | 
3 | COc1ccc([C@H]2c3cc(OC)c(OC)cc3C[C@H]3COC[C@@H]32)cc1OC | 0.05 | 21.9 µg/mL (≈ 59 µM) | 0.4 | 0.05 | 36.3 µg/mL (≈ 97.9 µM) | 14.7 µg/mL (≈ 39.8 µM) | 26.1 µg/mL (≈ 70.3 µM) | 0.7 |  |  | 
4 | COc1cc2c(cc1OC)C(c1cc(OC)c(OC)c(OC)c1)[C@H]1COC[C@@H]1C2 (some centres not stated) | 3.08 | 0.47 µg/mL (≈ 1.17 µM) | 0.6 | 2.4 | 0.533 µg/mL (≈ 1.33 µM) | 0.314 µg/mL (≈ 0.784 µM) | 0.362 µg/mL (≈ 0.904 µM) | 0.7 |  |  | 
5 | COc1cc([C@@H]2c3cc4c(cc3C[C@H]3COC[C@@H]32)OCO4)cc(OC)c1OC | 54.8 | 0.043 µg/mL (≈ 0.112 µM) | 0.5 | 27 | 0.03 µg/mL (≈ 0.078 µM) | 0.015 µg/mL (≈ 0.039 µM) | 0.019 µg/mL (≈ 0.0494 µM) | 0.6 |  |  | 
6 | COc1cc([C@@H]2c3cc4c(cc3[C@@H](O[C@@H]3O[C@@H]5CO[C@@H](C)O[C@H]5[C@H](O)[C@H]3O)[C@H]3COC(=O)[C@H]23)OCO4)cc(OC)c1O [ETOPOSIDE] |  | 1.15 µg/mL (≈ 1.95 µM) | 11 |  | 1.64 µg/mL (≈ 2.79 µM) | 18.1 µg/mL (≈ 30.7 µM) |  | 33 |  | 1 | 54.94 µg/mL (≈ 93.3 µM)
